The results in this text go back to ChEMBL document CHEMBL3351225, “Design, synthesis, and structure-activity and structure-pharmacokinetic relationship studies of novel [6,6,5] tricyclic fused oxazolidinones leading to the discovery of a potent, selective, and orally bioavailable FXa inhibitor” (J Med Chem, 2014).

The nature of series [1]: AUC (0 to infinity) in Sprague-Dawley rat at 10 mg/kg, po. More on the design: time infinity, dose 10 mg/kg, route oral. The class given is ADME, organism-based. The note with it: plasma. In outline: (§1)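 Male Sprague-Dawley rats, 200−220 g, four per group. Vehicle was 5% DMSO + 5% Tween-80 in 90% saline. The reference drug was given in 10% DMSO + 10% Tween-80 + 80% PEG400 (40% solution in saline). Serial retrobulbar vein samples were quantified by LC-MS. Parameters came from noncompartmental analysis of mean plasma concentrations.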

The next series deals with Salmonella typhimurium. In words: Genotoxicity in Salmonella typhimurium by Ames test. The note with it: salmonella enterica subsp. enterica serovar typhimurium. In kind it is toxicity, organism-based. In general terms: The Ames test uses bacterial strains that need an amino acid and regain growth without it when mutated back.
For a further series, the system named is V79. The experiment in a line: Toxicity in Chinese hamster V79 cells by micronucleus Assay. The class given is cell-based, Cricetulus griseus.
A further series has as its target Coagulation factor XI (Homo sapiens, UniProt P03951). In words: Inhibition of human factor 11a using S-2366 chromogenic substrate. Summed up:
(§2)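 Human enzyme and inhibitor were premixed and preincubated, then the chromogenic substrate was added. Substrate levels: 300 μM S-2765 (FXa, trypsin); 200 μM S-2366 (FIIa); 2 mM S-2366 (FVIIa, FXIa). pNA release was monitored continuously at 405 nm for 20 min at 37 °C. IC50 was obtained by nonlinear regression.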

Series [2] is described as follows: AUC (0 to infinity) in Sprague-Dawley rat at 3 mg/kg, iv. The following applies: plasma. The class given is ADME, organism-based. Set-up: time infinity, dose 3 mg/kg, route intravenous. In outline: as §1
Another series has as its target Prothrombin (Homo sapiens, UniProt P00734). The experiment in a line: Inhibition of human factor 2a using L-pyro-Glu-Pro-ArgpNA, S-2366 chromogenic substrate. In outline:
as §2

Series [3] in a line: Plasma clearance in Sprague-Dawley rat at 3 mg/kg, iv. In kind it is ADME, organism-based. Set-up: dose 3 mg/kg, route intravenous. In outline:
as §1

Another series has as its target Coagulation factor IX (Homo sapiens, UniProt P00740). In words: Inhibition of human factor 9a using CH3SO2-(D)CHG Gly-Arg-pNA, Biophen-CS51 chromogenic substrate.
The test system of series [4] is Rattus norvegicus. The experiment in a line: Toxicity in rat assessed as induction of organ coefficients changes at 100 mg/kg, po dosed once daily for 2 weeks. In kind it is organism-based. More on the design: dose 100 mg/kg, route oral. The note with it: in vivo, 336 h. In outline:
(§3)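 Subacute toxicity in rats: oral dosing once daily for 2 weeks at 50 mg/kg (medium) or 100 mg/kg (high). Behavior, body weight, food intake, organ coefficients and survival rate were monitored.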

Series [5] concerns Rattus norvegicus. The experiment in a line: Toxicity in rat assessed as induction of behavioral changes at 50 mg/kg, po dosed once daily for 2 weeks. In kind it is organism-based. More on the design: dose 50 mg/kg, route oral. The following applies: in vivo, 336 h. In outline: as §3
Another series addresses T1, Cytochrome P450 1A2 (Homo sapiens, UniProt P05177).
T1 sequence (P05177 whole entry): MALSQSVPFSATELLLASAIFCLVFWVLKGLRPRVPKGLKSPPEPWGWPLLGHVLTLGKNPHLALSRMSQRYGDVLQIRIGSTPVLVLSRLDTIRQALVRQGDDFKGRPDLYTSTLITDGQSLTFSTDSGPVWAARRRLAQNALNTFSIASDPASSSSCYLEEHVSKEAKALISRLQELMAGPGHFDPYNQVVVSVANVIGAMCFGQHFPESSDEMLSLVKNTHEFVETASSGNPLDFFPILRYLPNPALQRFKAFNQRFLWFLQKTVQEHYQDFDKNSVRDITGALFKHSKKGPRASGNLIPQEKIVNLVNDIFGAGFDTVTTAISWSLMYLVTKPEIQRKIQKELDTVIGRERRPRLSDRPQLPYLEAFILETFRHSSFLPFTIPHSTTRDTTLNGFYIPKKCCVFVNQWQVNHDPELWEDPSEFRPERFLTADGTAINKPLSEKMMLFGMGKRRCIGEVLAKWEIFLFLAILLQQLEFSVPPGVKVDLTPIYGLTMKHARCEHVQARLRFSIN
In words: Inhibition of CYP1A2 (unknown origin). In kind it is ADME.

The test system of series [6] is Rattus norvegicus. In words: Toxicity in rat assessed as induction of food intake changes at 50 mg/kg, po dosed once daily for 2 weeks. In kind it is organism-based. More on the design: dose 50 mg/kg, route oral. The note with it: in vivo, 336 h. Summed up:
as §3

Series [7] has as its system Rattus norvegicus. The experiment in a line: Antithrombotic activity in rat model of FeCl3-induced venous thrombosis assessed as reduction in thrombus formation dosed orally 60 mins before thrombus formation. The note with it: po.
Series [8] in a line: Plasma clearance in Beagle dog at 0.5 mg/kg, iv. The class given is ADME, organism-based, Canis lupus familiaris. Set-up: dose 0.5 mg/kg, route intravenous. Summed up: (§4)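 Male dogs, three per group. Dosed orally at 1 mg/kg or by intravenous infusion at 0.5 mg/kg. Vehicle was 5% DMSO + 5% Tween-80 in 90% saline, or 10% DMSO + 10% Tween-80 + 80% PEG400 for the reference drug. Foreleg blood samples were quantified by LC-MS. Parameters came from noncompartmental analysis of mean plasma concentrations.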

For another series, the target named is Cytochrome P450 2C9 (Homo sapiens, UniProt P11712). In words: Inhibition of CYP2C9 (unknown origin). The class given is ADME.
Series [9] concerns Rattus norvegicus. The experiment in a line: Antithrombotic activity in rat model of arteriovenous shunt-induced thrombosis assessed as reduction in thrombus formation dosed orally 60 mins before shunt opening. The following applies: po.
Series [10] in a line: Elimination half life in Beagle dog at 0.5 mg/kg, iv. The class given is ADME, organism-based, Canis lupus familiaris. Set-up: dose 0.5 mg/kg, route intravenous. The following applies: in vivo. In outline:
as §4

Series [11] concerns Rattus norvegicus. The experiment in a line: Toxicity in rat assessed as induction of organ coefficients changes at 50 mg/kg, po dosed once daily for 2 weeks. Set-up: dose 50 mg/kg, route oral. In kind it is organism-based. The following applies: in vivo, 336 h. Summed up:
as §3

Molecules are shown by their SMILES. A value given as a limit tells only on which side of the number the result lay.

Chain of Coagulation factor IX (P00740 47-191 limits assumed): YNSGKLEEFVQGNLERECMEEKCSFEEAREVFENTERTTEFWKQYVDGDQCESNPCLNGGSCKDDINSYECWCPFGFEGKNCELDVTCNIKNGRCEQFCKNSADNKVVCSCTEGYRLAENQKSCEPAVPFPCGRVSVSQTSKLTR
Chain of Coagulation factor IX (P00740 227-461 limits assumed): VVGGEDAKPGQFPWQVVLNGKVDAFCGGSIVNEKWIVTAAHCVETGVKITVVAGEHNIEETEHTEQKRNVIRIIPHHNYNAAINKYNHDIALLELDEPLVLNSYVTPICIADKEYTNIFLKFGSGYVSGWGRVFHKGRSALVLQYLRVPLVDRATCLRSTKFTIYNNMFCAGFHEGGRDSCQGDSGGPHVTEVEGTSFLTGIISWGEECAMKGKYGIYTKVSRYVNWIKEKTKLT
Chain of Cytochrome P450 2C9 (P11712 whole entry): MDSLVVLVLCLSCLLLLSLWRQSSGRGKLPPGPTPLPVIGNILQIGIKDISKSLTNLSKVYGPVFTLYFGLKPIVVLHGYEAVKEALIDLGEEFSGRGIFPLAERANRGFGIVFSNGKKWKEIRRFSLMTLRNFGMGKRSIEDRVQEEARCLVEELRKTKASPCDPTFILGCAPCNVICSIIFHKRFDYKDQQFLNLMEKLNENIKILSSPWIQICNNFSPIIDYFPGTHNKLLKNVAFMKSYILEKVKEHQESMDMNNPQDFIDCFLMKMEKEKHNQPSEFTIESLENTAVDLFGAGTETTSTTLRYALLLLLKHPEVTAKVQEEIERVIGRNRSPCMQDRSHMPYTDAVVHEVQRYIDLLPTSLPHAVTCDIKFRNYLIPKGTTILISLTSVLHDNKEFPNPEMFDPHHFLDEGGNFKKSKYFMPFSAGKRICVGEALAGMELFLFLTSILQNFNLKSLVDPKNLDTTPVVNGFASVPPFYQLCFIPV
Chain of Coagulation factor XI (P03951 19-387 limits assumed): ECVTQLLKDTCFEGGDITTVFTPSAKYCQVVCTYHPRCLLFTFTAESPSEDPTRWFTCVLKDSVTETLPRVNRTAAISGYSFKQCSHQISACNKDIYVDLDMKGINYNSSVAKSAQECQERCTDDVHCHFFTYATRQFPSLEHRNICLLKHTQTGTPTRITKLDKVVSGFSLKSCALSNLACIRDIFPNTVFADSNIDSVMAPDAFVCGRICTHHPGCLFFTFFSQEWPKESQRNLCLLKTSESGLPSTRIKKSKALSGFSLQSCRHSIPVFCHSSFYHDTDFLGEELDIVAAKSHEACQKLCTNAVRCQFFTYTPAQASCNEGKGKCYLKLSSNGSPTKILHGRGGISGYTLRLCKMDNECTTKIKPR
Chain of Coagulation factor XI (P03951 388-625 limits assumed): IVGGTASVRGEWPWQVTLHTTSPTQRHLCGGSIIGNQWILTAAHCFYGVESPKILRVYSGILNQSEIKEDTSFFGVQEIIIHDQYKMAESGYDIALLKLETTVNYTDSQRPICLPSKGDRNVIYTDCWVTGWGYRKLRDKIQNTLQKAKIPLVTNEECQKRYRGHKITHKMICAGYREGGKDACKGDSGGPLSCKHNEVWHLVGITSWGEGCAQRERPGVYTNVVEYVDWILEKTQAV

One may read the AUC(0-inf) as total exposure, with the tail of the curve extrapolated. The term IC50 denotes the concentration that gives 50% inhibition. Broadly, the clearance is a measure of how efficiently the substance is removed, as volume per time. High values mean efficient removal, low ones inefficient removal. As usually defined, the ED50 is the dose at which the effect has come halfway, by size or by number of responders. As usually defined, the half-life is the time needed for the level to fall by half in the phase considered. As for `O=C(NC[C@@H]1OC(=O)N2c3ccc(N4CCOCC4=O)cc3OC[C@@H]12)c1ccc(Cl)s1`, the AUC(0-inf) in [1] turned out to be 33000 ng·h/mL; in series [2] it was 15300 ng·h/mL. Besides, the Activity entry in the series with Salmonella typhimurium, in the series with V79, with Rattus norvegicus [4], with Rattus norvegicus [5], with Rattus norvegicus [6] and with Rattus norvegicus [11] was “Non-toxic” throughout. Further, the IC50 at Coagulation factor XI is over 100 µM; against Prothrombin it was over 100 µM; against Coagulation factor IX it was over 100 µM; at Cytochrome P450 1A2, over 200 µM; at Cytochrome P450 2C9 it was 43.2 µM. Besides, the clearance in series [3] was 3.35 mL/min/kg; in series [8], 6.67 mL/min/kg. The ED50 turned out to be 5.63 mg/kg in the series with Rattus norvegicus [7] and 5.28 mg/kg in the series with Rattus norvegicus [9]. In [10], this compound had a half-life of 3.1 h.
